Experimental findings from ChEMBL document CHEMBL1123397, “Antiarrhythmic activity of 17 beta-aminoestratrienes. Comparison of 3-ols and 3-acetates with the corresponding 3-(3-amino-2-hydroxypropyl) ethers” (1986) are described below.

The test system of assay [1] is Rattus norvegicus. Kind of assay: Effect on heart rate before isoprenaline induced tachycardia in the anesthetized rat at 2 mg/kg dose. Type of assay: functional. The procedure, abridged: (§1)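 Test drug or vehicle was given i.v., and isoprenaline (10 µg/kg) 14 min later. Heart rate was read from the lead II ECG just before drug, at 14 min (pre-isoprenaline) and 1 min after isoprenaline. Compared by Student's t test; 7–12 animals per group; mean ± SEM.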

The subject of assay [2] is Rattus norvegicus. Kind of assay: Effective dose that antagonized arrhythmias evoked by coronary artery ligation in the rat was measured at 1.0 mg/kg dose. The class given is functional.
In assay [3] the test system is Rattus norvegicus. Nature of the assay: Mean change in heart rate recorded 14 min after the administration of compound. Type of assay: functional. The procedure, abridged:
as §1

The species named for assay [4] is Rattus norvegicus. Nature of the assay: Maximum increase in heart rate evoked by isoprenaline. Type of assay: functional. The procedure, abridged: as §1
Assay [5] has as its system Rattus norvegicus. Nature of the assay: Effect on heart rate on 1 min post isoprenaline induced tachycardia in the anesthetized rat at 2.0 mg/kg dose. Type of assay: functional. The procedure, abridged: as §1
In assay [6] the test system is Rattus norvegicus. Kind of assay: Effect on heart rate after isoprenaline induced tachycardia in the anesthetized rat at 2 mg/kg dose. The class given is functional. The procedure, abridged: (§2)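 Same ligation protocol in anaesthetised male Wistar rats. Heart rate was taken from the lead II ECG at three points: just before i.v. drug or vehicle, 14 min after it (just before isoprenaline 10 μg/kg), and 1 min after isoprenaline. Pre vs post rates and isoprenaline responses vs controls were compared by Student's t test. Mean ± SEM of 7-12 observations.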

The species entered for the next assay is Cavia porcellus. Kind of assay: Concentration required to reduce maximum following frequencu (MFF) of isolated guinea pig atria by 25%. The class given is functional. The procedure, abridged: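 Guinea pig left atria in an organ bath of Krebs solution at 35 °C, gassed with carbogen, electrically driven, isometric contractions recorded. Drugs added cumulatively; maximum following frequency determined 6 min after each concentration. Concentration reducing MFF by 25% (EC25) calculated from six preparations.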

Assay [7] has as its system Rattus norvegicus. Nature of the assay: Compound was tested for antagonism of arrhythmias evoked by coronary artery ligation in the rat measured at 1 mg/kg dose. Type of assay: functional. The procedure, abridged: (§3)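 Male Wistar rats, anaesthetised and artificially ventilated, with left thoracotomy; silk suture under main left coronary artery. After stabilization, test drug or vehicle i.v.; 14 min later isoprenaline 10 μg/kg; 1 min after that the ligature was tightened and VF incidence recorded over 30 min. Carotid pressure and lead II ECG monitored continuously. 7-12 animals per group.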

Assay [8] has as its system Rattus norvegicus. Nature of the assay: Antagonism of Ventricular Fibrilloflutter (VF) evoked by coronary artery ligation in the rat measured at 2 mg/kg dose. Type of assay: functional, Heart. The procedure, abridged:
as §3

Another assay is filed under the species Mus musculus. Nature of the assay: ED 50 value against aconitine-induced arrhythmias in mice; IA is Inactive. The class given is functional, organism-based. The procedure, abridged: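 Anaesthetised mice were given test compound intraperitoneally, then aconitine intravenously to induce arrhythmia. At least three doses were tested in separate groups (n = 6-10). ED50 is the dose raising the arrhythmogenic aconitine dose 50% above the control requirement.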

Assay [9] has as its system Rattus norvegicus. Kind of assay: Compound was tested for antagonism of Ventricular Fibrilloflutter (VF) evoked by coronary artery ligation in the rat measured at 0.05 mg/kg dose. The class given is functional, Heart. The procedure, abridged:
as §3

Assay [10] concerns Rattus norvegicus. Kind of assay: Compound was tested for antagonism of Ventricular Fibrilloflutter (VF) evoked by coronary artery ligation in the rat measured at 10 mg/kg dose. The class given is functional, Heart. The procedure, abridged:
as §3

Assay [11] has as its system Rattus norvegicus. Nature of the assay: Effect on heart rate on 1 min post isoprenaline induced tachycardia in the anesthetized rat at 5.0 mg/kg dose. The class given is functional. The procedure, abridged:
as §1

Assay [12] has as its system Rattus norvegicus. Nature of the assay: Compound was tested for antagonism of Ventricular Fibrilloflutter (VF) evoked by coronary artery ligation in the rat measured at 5 mg/kg dose. The class given is functional, Heart. The procedure, abridged:
as §3

For assay [13], the system named is Rattus norvegicus. Nature of the assay: Effective dose that antagonized arrhythmias evoked by coronary artery ligation in the rat was measured at 5 mg/kg dose. The class given is functional.
For assay [14], the system named is Rattus norvegicus. Kind of assay: Effect on heart rate after isoprenaline induced tachycardia in the anesthetized rat at 5 mg/kg dose. Type of assay: functional. The procedure, abridged:
as §2

Assay [15] has as its system Rattus norvegicus. Nature of the assay: Effect on heart rate before isoprenaline induced tachycardia in the anesthetized rat at 5 mg/kg dose. The class given is functional. The procedure, abridged: as §1

Molecules are shown by their SMILES. In brackets after ≈: the same amount, converted by molar mass. Activity calls are given as the source filed them. The rule behind the calls is not given here.

The term ED50 denotes the dose at which the effect has come halfway, by size or by number of responders. A word on the EC25: it is the concentration at which the effect reaches the 25% level. Lower therefore signals an effect from little substance. With `CNC1[C@H](O)C[C@H]2[C@@H]3CCc4cc(OCC(O)CNC(C)(C)C)ccc4[C@H]3CC[C@]12C` (stereo not given in full), the Heart rate with Rattus norvegicus [1] came out at 415 beats min-1; in the assay on Rattus norvegicus [5] it was 302 beats min-1; in the assay on Rattus norvegicus [6], 294 beats min-1. Also, the ED50 in the assay with Rattus norvegicus [2] is 0.7 mg/kg. Moreover, the Change in the assay with Rattus norvegicus [3] is given as -29.2%. In the assay filed under Rattus norvegicus [4], the Increase came out at 3%. Further, the 25% effect level in the assay listed under Cavia porcellus (EC25) was put at 38.6 µg/mL (≈ 89.6 µM). For the same compound, the VF with Rattus norvegicus [7] is listed as 25%; with Rattus norvegicus [8] it was 0%; in the assay on Rattus norvegicus [9], 67%. In addition, in the assay filed under Mus musculus, the ED50 result was “inactive”.
In the case of `CC(=O)Nc1ccc(OCC(O)CNC(C)C)cc1` (stereo not given) [PRACTOLOL], the VF is on record as 29% in the assay on Rattus norvegicus [10], 43% with Rattus norvegicus [12] and 80% in the assay with Rattus norvegicus [8]. In addition, the Change in the assay with Rattus norvegicus [3] was -23.5%. Also, the Heart rate came out at 377 beats min-1 in the assay on Rattus norvegicus [11], 351 beats min-1 in the assay on Rattus norvegicus [14] and 459 beats min-1 in the assay with Rattus norvegicus [15]. This compound also returned an Increase in the assay filed under Rattus norvegicus [4] of 7.4%. In the assay on Rattus norvegicus [13], the ED50 is 5.6 mg/kg.
